According to ChEMBL document CHEMBL4024789, “Neutral Porphyrin Derivative Exerts Anticancer Activity by Targeting Cellular Topoisomerase I (Top1) and Promotes Apoptotic Cell Death without Stabilizing Top1-DNA Cleavage Complexes” (J Med Chem, 2018):
pEC50, pIC50, pKd: −log10 of the molar value. Active and inactive are the calls of the source. The rule behind the calls is not given here.

Columns and labels:
MCF7 [1] = experiment: Cytotoxicity against human MCF7 cells transfected with control SiRNA assessed as reduction in cell viability by MTT assay; type: functional, cell-based
Summary of the method: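 MCF7 cells transfected with Top1 or control siRNA for 72 h; knockdown confirmed by Western blot with actin as loading control. Percent survival then plotted against compound concentration.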

[2] = biological target: T1, DNA topoisomerase 1 (Homo sapiens) (UniProt P11387); experiment: Inhibition of recombinant human topoisomerase-1 expressed in baculovirus infected sf9 cells at 1 uM using supercoiled pBS SK(+) DNA as substrate after 15 mins by ethidium bromide staining based agarose gel electrophoresis method relative to control
T1 sequence (whole entry): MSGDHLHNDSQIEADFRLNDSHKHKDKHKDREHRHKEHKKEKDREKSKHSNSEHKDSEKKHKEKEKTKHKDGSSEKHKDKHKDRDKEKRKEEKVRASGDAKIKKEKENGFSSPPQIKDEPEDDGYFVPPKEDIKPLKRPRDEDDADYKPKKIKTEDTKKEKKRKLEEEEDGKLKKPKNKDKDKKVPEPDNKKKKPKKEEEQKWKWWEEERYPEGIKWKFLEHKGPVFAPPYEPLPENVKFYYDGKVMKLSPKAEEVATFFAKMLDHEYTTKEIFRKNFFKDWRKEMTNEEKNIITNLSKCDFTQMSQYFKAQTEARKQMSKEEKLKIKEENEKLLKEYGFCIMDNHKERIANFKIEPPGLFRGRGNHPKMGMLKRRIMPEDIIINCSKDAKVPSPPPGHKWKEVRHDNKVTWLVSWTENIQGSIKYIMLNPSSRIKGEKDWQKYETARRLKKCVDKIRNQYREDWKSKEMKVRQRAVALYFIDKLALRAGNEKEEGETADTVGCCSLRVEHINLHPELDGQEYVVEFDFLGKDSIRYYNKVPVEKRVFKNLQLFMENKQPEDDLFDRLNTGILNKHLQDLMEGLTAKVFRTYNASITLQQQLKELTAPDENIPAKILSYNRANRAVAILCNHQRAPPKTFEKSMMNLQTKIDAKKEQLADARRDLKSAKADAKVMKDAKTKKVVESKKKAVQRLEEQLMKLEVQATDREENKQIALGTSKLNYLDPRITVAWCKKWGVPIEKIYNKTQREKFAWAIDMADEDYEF
Summary of the method: (§1)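 Relaxation assay: 90 fmol supercoiled pBS (SK+) DNA with 30 fmol recombinant Top1 (Sf-9/baculovirus). Compound either preincubated with Top1 for 5 min before DNA addition, or added simultaneously with DNA; then 37 °C for 15 min. Vehicle 2% DMSO. Read on 1% agarose gel. EC50 from mean ± SD of three experiments.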

MCF7 [3] = experiment: Induction of PARP cleavage in human MCF7 cells at 10 uM up to 12 hrs by Western blot method; type: functional, cell-based
Summary of the method: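 MCF7 cells treated with 10 μM for the indicated times. Full-length and cleaved PARP1 detected by Western blot of whole-cell extracts using rabbit polyclonal PARP1 antibody.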

[4] = biological target: T1, DNA topoisomerase 1 (Homo sapiens); experiment: Inhibition of CPT-induced recombinant human EGFP-tagged topoisomerase-1- DNA cleavage complex formation assessed as restoration of Top1 mobility at 20 uM after 10 mins by FRAP assay; design: scale not given: the % may be the effect or the level left
Summary of the method: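 FRAP in living MCF7 cells transiently expressing EGFP-human Top1, 37 °C chamber. Treatment was CPT 5 μM or compound 20 μM for 10 min, or CPT for 10 min then compound for 10 min. A subnuclear spot was bleached for 30 ms at 488 nm; curves normalized to the prebleach signal.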

HCT-116 = experiment: Cytotoxicity against human HCT116 cells assessed as reduction in cell viability by MTT assay; type: functional, cell-based
Summary of the method: (§2)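 Survival of each cell line measured across a range of compound concentrations. Percent inhibition of viability at each concentration calculated against untreated control and IC50 estimated. MEFs were TDP1+/+ and TDP1–/– primary cells. Mean ± SD of at least three experiments in duplicate.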

[5] = biological target: T1, DNA topoisomerase 1 (Homo sapiens); experiment: Inhibition of topoisomerase-1 in human MCF7 whole cell extracts at 0.25 to 5 uM using supercoiled pBS SK(+) DNA as substrate preincubated for 5 mins followed by substrate addition measured after 15 mins by ethidium bromide staining based agarose gel electrophoresis method
Summary of the method: (§3)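 Ex vivo relaxation assay with MCF7 whole-cell lysate as the Top1 source and supercoiled pBS (SK+) DNA. Compound either preincubated with lysate for 5 min before DNA, or added simultaneously; then 37 °C for 15 min. CPT control at 5 μM. Read on agarose gel; mean ± SD, n=3.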

HeLa = experiment: Cytotoxicity against human HeLa cells assessed as reduction in cell viability by MTT assay; type: functional, cell-based; summary of the method: as §2
[6] = biological target: T1, DNA topoisomerase 1 (Homo sapiens); experiment: Inhibition of CPT-induced recombinant human topoisomerase1-[…] cleavage complex at 10 to 50 uM after 30 mins using topoisomerase1 expressed in baculovirus infected sf9 cells by […]
[7] = biological target: T1, DNA topoisomerase 1 (Homo sapiens); experiment: Inhibition of […]-induced topoisomerase-1- genomic DNA cleavage complex in human MCF7 cells at 20 uM after 6 hrs by ICE assay; type: cell-based
Summary of the method: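 ICE bioassay in MCF7 cells. Treatment was CPT (10 μM) or compound (20 μM) for 12 h, or CPT for 6 h then compound for a further 6 h. Genomic DNA (0.5–4 μg) probed with anti-Top1 antibody. Quantified with n = 3, ± SEM, t test.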

DNA topoisomerase 1 [8] = biological target: T2, DNA topoisomerase 1 (Homo sapiens, UniProt P11387); experiment: Inhibition of recombinant human topoisomerase-1 expressed in baculovirus infected sf9 cells using supercoiled pBS SK(+) DNA as substrate after 15 mins by ethidium bromide staining based agarose gel electrophoresis method; summary of the method: as §1
T2 sequence (P11387 whole entry): T1 sequence (whole entry)

DNA topoisomerase 1 [9] = biological target: T2, DNA topoisomerase 1; experiment: Binding affinity to recombinant human topoisomerase-1 expressed in baculovirus infected sf9 cells by spectrofluorimetric method
Summary of the method: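 Purified Top1 (200 nM) incubated with compound at 0–11 μM, 25 °C, 10 min. Tryptophan emission read at 350 nm (ex 295 nm). Fraction bound B = (F0 – F)/Fmax, with Fmax taken from a double-reciprocal 1/(F0 – F) vs 1/[X] plot; KD derived from this. Mean ± SD, n=3.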

[10] = biological target: T1, DNA topoisomerase 1 (Homo sapiens); experiment: Ratio of compound effect for inhibition of recombinant human topoisomerase-1 expressed in baculovirus infected sf9 cells preincubated for 5 mins followed by substrate addition to compound effect for recombinant human topoisomerase-1 expressed in baculovirus infected sf9 cells simultaneously incubated with substrate
Summary of the method: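 Recombinant human Top1 purified from baculovirus-infected Sf-9 cells; 30 fmol enzyme with 90 fmol supercoiled pBS (SK+) DNA (3:1 molar ratio) in relaxation buffer. Compound either preincubated with enzyme 5 min before DNA, or added simultaneously; then 37 °C, 15 min. Relaxation on 1% agarose; % inhibition quantified, EC50 from three experiments (mean ± SD).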

MEF = experiment: Cytotoxicity against TDP1+/+ MEF assessed as reduction in cell viability by MTT assay; type: cell-based; details: Mus musculus; summary of the method: as §2
MCF7 [11] = experiment: Induction of DNA strand breaks in human MCF7 cells at 20 uM after 12 hrs in presence of ROS inhibitor NAC by alkaline comet assay relative to control; type: functional, cell-based
Summary of the method: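 MCF7 cells treated 12 h, with or without 30 min pretreatment with NAC (10 mM). Strand breaks measured by alkaline comet assay; mean comet tail calculated for 20–25 cells (average ± SEM).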

[12] = biological target: T1, DNA topoisomerase 1 (Homo sapiens); experiment: Inhibition of topoisomerase-1 in human MCF7 whole cell extracts at 0.25 to 5 uM using supercoiled pBS SK(+) DNA as substrate after 15 mins by ethidium bromide staining based agarose gel electrophoresis method; summary of the method: as §3

## CN(C)c1ccc(-c2c3nc(c(-c4ccc(N(C)C)cc4)c4ccc([nH]4)c(-c4ccc(C(=O)O)cc4)c4nc(c(-c5ccc(C(=O)O)cc5)c5ccc2[nH]5)C=C4)C=C3)cc1
MCF7 [1]
  pIC50: 5.65
[2]
  inhibition: 35 to 40%
MCF7 [3]
  Activity: Active
[4]
  Activity: 12 to 15%
HCT-116
  pIC50: 5.36
[5]
  inhibition: Active
HeLa
  pIC50: 5.38
[6]
  inhibition: Active
[7]
  inhibition: Active
DNA topoisomerase 1 [8]
  pEC50: 5.83
DNA topoisomerase 1 [9]
  pKd: 6.42
[10]
  Ratio: 2 to 3
MEF
  pIC50: < 5.00
MCF7 [11]
  Activity: inactive
[12]
  inhibition: Active
